Assay results from ChEMBL document CHEMBL1649157, “Intracellular activity of antibiotics against Staphylococcus aureus in a mouse peritonitis model” (Antimicrob Agents Chemother, 2009).
Converted amounts (≈) assume the structure as drawn. The source made the active and inactive calls. The rule behind the calls is not given here.

Key:
[1] = system: Staphylococcus aureus; assay: Bactericidal activity against Staphylococcus aureus E19977 assessed as log reduction in cfu at 9 mg/liter upto 24 hrs by time-kill study; type: functional, organism-based
In short: (§1)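 In vitro kinetic model: exponential-phase bacteria at a final 10^6.3 CFU/ml were exposed to a starting concentration set to the human free peak level. Elimination followed the simulated human half-life. Samples were taken at 0, 2, 4, 6, 8, 12 and 24 h and counted on 5% blood agar (detection limit 25 CFU/ml). Growth controls were included; n = 2.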

[2] = system: Staphylococcus aureus; assay: Bactericidal activity against Staphylococcus aureus E19977 assessed as log reduction in cfu at 20 mg/liter upto 24 hrs by time-kill study; type: functional; in short: as §1
[3] = system: Staphylococcus aureus; assay: Bactericidal activity against Staphylococcus aureus E19977 assessed as log reduction in cfu at 9 mg/liter after 24 hrs by time-kill study; type: functional, organism-based
In short: (§2)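 In vitro kinetic model simulating antibiotic elimination without inoculum change. Exponential-phase E19977 was added at a final 10^6.3 CFU/ml. Starting drug concentration matched the human free peak, with the human half-life simulated. Samples were plated on 5% blood agar at 0, 2, 4, 6, 8, 12 and 24 h, with growth controls in each run. Results are shown as mean and range, n = 2.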

[4] = system: Staphylococcus aureus; assay: Bactericidal activity against Staphylococcus aureus E19977 assessed as log reduction in cfu at 2 mg/liter after 24 hrs by time-kill study; type: functional, organism-based; in short: as §2
[5] = system: Staphylococcus aureus; assay: Bactericidal activity against Staphylococcus aureus E19977 assessed as log reduction in cfu at 1.5 mg/liter after 24 hrs by time-kill study; type: functional, organism-based; in short: as §2
[6] = system: Staphylococcus aureus; assay: Bactericidal activity against Staphylococcus aureus E19977 assessed as log reduction in cfu at 20 mg/liter after 24 hrs by time-kill study; type: functional, organism-based; in short: as §2
[7] = system: Staphylococcus aureus; assay: Bactericidal activity against Staphylococcus aureus E19977 assessed as log reduction in cfu at 0.5 mg/liter after 24 hrs by time-kill study; type: functional, organism-based; in short: as §2
[8] = system: Staphylococcus aureus; assay: Antibacterial activity against Staphylococcus aureus E19977 infected in NMRI mouse assessed as log reduction in bacterial cfu in peritoneum at 10 mg/kg, sc administered 2 hrs after infection measured after 4 hrs; type: functional, organism-based; set-up: dose 10 mg/kg
In short: (§3)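 Outbred female NMRI mice (25 to 30 g) received 0.5 ml of 10^7.7 CFU/ml inoculum in 5% mucin i.p. A single dose was given 2 h post-challenge, and mice were sampled 4 h later by 2.0 ml saline peritoneal wash, pooling two mice. Extracellular and intracellular fractions were separated by 300 × g centrifugation, lysostaphin, four HBSS washes and water lysis. Counts on blood agar; median of n = 8.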

[9] = system: Staphylococcus aureus; assay: Antibacterial activity against Staphylococcus aureus E19977 infected in NMRI mouse assessed as log reduction in intracellular bacterial cfu in peritoneum at 10 mg/kg, sc administered 2 hrs after infection measured after 4 hrs; type: functional, organism-based; set-up: dose 10 mg/kg; in short: as §3
[10] = system: Staphylococcus aureus; assay: Antibacterial activity against Staphylococcus aureus E19977 infected in NMRI mouse assessed as log reduction in extracellular bacterial cfu in peritoneum at 10 mg/kg, sc administered 2 hrs after infection measured after 4 hrs; type: functional, organism-based; set-up: dose 10 mg/kg; in short: as §3
[11] = system: Staphylococcus aureus; assay: Antibacterial activity against Staphylococcus aureus E19977 by Etest; type: functional
[12] = system: Staphylococcus aureus; assay: Bactericidal activity against Staphylococcus aureus E19977 assessed as log reduction in cfu at 2 mg/liter after 12 hrs by time-kill study; type: functional
In short: (§4)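 Clinical bacteremia isolate (penicillin-resistant, methicillin-susceptible). Exponential-phase bacteria were placed in an in vitro kinetic model that simulates drug elimination without changing the inoculum. The starting drug level matched the human free peak serum concentration after a single dose, with simulated human elimination half-life. Samples were taken at 0, 2, 4, 6, 8, 12 and 24 h, with growth controls in each run.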

[13] = system: Staphylococcus aureus; assay: Bactericidal activity against Staphylococcus aureus E19977 assessed as log reduction in cfu at 2 mg/liter upto 24 hrs by time-kill study; type: functional; in short: as §4
[14] = system: Staphylococcus aureus; assay: Bactericidal activity against Staphylococcus aureus E19977 assessed as log reduction in cfu at 1.5 mg/liter upto 24 hrs by time-kill study; type: functional; in short: as §4
[15] = system: Staphylococcus aureus; assay: Antibacterial activity against Staphylococcus aureus E19977 infected in NMRI mouse assessed as log reduction in bacterial cfu in peritoneum at 200 mg/kg, sc administered 2 hrs after infection measured after 4 hrs; type: functional, organism-based; set-up: dose 200 mg/kg
In short: (§5)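 Dose–response in i.p.-infected NMRI mice (mucin adjuvant). Single doses of 200, 60, 30, 20 or 10 mg/kg were given 2 h after inoculation, with 4–16 mice per group. Peritoneal wash was sampled 4 h later and split by lysostaphin/centrifugation into total, extra- and intracellular counts, then expressed as Δlog10 CFU/ml against log dose. Vehicle controls were plotted as 0.3 mg/kg. Hill fit (variable slope); static dose interpolated.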

[16] = system: Staphylococcus aureus; assay: Antibacterial activity against Staphylococcus aureus E19977 infected in NMRI mouse assessed as log reduction in intracellular bacterial cfu in peritoneum at 200 mg/kg, sc administered 2 hrs after infection measured after 4 hrs; type: functional, organism-based; set-up: dose 200 mg/kg; in short: as §5
[17] = system: Staphylococcus aureus; assay: Antibacterial activity against Staphylococcus aureus E19977 infected in NMRI mouse assessed as log reduction in extracellular bacterial cfu in peritoneum at 200 mg/kg, sc administered 2 hrs after infection measured after 4 hrs; type: functional, organism-based; set-up: dose 200 mg/kg; in short: as §5
[18] = Cmax in human at 1000 mg, im; type: ADME, organism-based; set-up: dose 1000 mg, route […]; settings: in vivo
[19] = system: Serum; assay: Protein binding in human serum at 1000 mg, im; type: ADME, cell-free
[20] = Half life in human at 1000 mg, im; type: ADME, organism-based; settings: in vivo
[21] = system: Staphylococcus aureus; assay: Antibacterial activity against Staphylococcus aureus E19977 infected in NMRI mouse assessed as log reduction in intracellular bacterial cfu in peritoneum at 60 mg/kg, sc administered 2 hrs after infection evry 8 hrs as three-dose regimen measured after 19 hrs; type: functional, organism-based; set-up: dose 60 mg/kg
In short: (§6)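 NMRI mice were infected i.p. and given one or three doses (every 8 h), starting 2 h post-inoculation, at 200 mg/kg or 60 mg/kg, four mice per group. Peritoneal washes were sampled over 19 h of treatment. Total, extracellular and intracellular CFU/ml (lysostaphin separation) were compared with the pretreatment level; mean ± range, n = 2. Untreated controls were sampled only at 6 h of infection.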

[22] = system: Staphylococcus aureus; assay: Antibacterial activity against Staphylococcus aureus E19977 infected in NMRI mouse assessed as log reduction in intracellular bacterial cfu in peritoneum at 60 mg/kg, sc administered as single dose 2 hrs after infection measured within 4 hrs; type: functional, organism-based; set-up: dose 60 mg/kg; in short: as §6
[23] = system: Staphylococcus aureus; assay: Antibacterial activity against Staphylococcus aureus E19977 infected in NMRI mouse assessed as log reduction in bacterial cfu in peritoneum at 60 mg/kg, sc administered as single dose 2 hrs after infection measured upto 19 hrs; type: functional, organism-based; set-up: dose 60 mg/kg; in short: as §6
[24] = system: Staphylococcus aureus; assay: Antibacterial activity against Staphylococcus aureus E19977 infected in NMRI mouse assessed as log reduction in intracellular bacterial cfu in peritoneum at 60 mg/kg, sc administered as single dose 2 hrs after infection measured upto 19 hrs; type: functional, organism-based; set-up: dose 60 mg/kg; in short: as §6
[25] = system: Staphylococcus aureus; assay: Antibacterial activity against Staphylococcus aureus E19977 infected in NMRI mouse assessed as log reduction in extracellular bacterial cfu in peritoneum at 60 mg/kg, sc administered as single dose 2 hrs after infection measured upto 19 hrs; type: functional, organism-based; set-up: dose 60 mg/kg; in short: as §6
[26] = system: Staphylococcus aureus; assay: Antibacterial activity against Staphylococcus aureus E19977 infected in NMRI mouse assessed as log reduction in bacterial cfu in peritoneum at 10 mg/kg, sc administered as single dose 1 hr after infection measured after 4 hrs; type: functional, organism-based; set-up: dose 10 mg/kg
In short: (§7)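 NMRI mice were infected i.p. with S. aureus E19977 in 5% mucin. A single dose (60 mg/kg or 10 mg/kg) was given 1, 2 or 3 h after inoculation, four mice per group. Peritoneal wash was sampled after 4 h of treatment and separated into total, extracellular and intracellular counts by lysostaphin/centrifugation. Δlog10 CFU/ml was calculated against vehicle-treated mice infected for the same time (5, 6 or 7 h).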

[27] = system: Staphylococcus aureus; assay: Antibacterial activity against Staphylococcus aureus E19977 infected in NMRI mouse assessed as log reduction in bacterial cfu in peritoneum at 10 mg/kg, sc administered as single dose 2 hrs after infection measured after 4 hrs; type: functional, organism-based; set-up: dose 10 mg/kg; in short: as §7
[28] = system: Staphylococcus aureus; assay: Antibacterial activity against Staphylococcus aureus E19977 infected in NMRI mouse assessed as log reduction in bacterial cfu in peritoneum at 10 mg/kg, sc administered as single dose 3 hrs after infection measured after 4 hrs; type: functional, organism-based; set-up: dose 10 mg/kg; in short: as §7
[29] = system: Staphylococcus aureus; assay: Antibacterial activity against Staphylococcus aureus E19977 infected in NMRI mouse assessed as log reduction in intracellular bacterial cfu in peritoneum at 10 mg/kg, sc administered as single dose 1 hr after infection measured after 4 hrs; type: functional, organism-based; set-up: dose 10 mg/kg; in short: as §7
[30] = system: Staphylococcus aureus; assay: Antibacterial activity against Staphylococcus aureus E19977 infected in NMRI mouse assessed as log reduction in intracellular bacterial cfu in peritoneum at 10 mg/kg, sc administered as single dose 2 hrs after infection measured after 4 hrs; type: functional, organism-based; set-up: dose 10 mg/kg; in short: as §7
[31] = system: Staphylococcus aureus; assay: Antibacterial activity against Staphylococcus aureus E19977 infected in NMRI mouse assessed as log reduction in intracellular bacterial cfu in peritoneum at 10 mg/kg, sc administered as single dose 3 hrs after infection measured after 4 hrs; type: functional, organism-based; set-up: dose 10 mg/kg; in short: as §7
[32] = system: Staphylococcus aureus; assay: Antibacterial activity against Staphylococcus aureus E19977 infected in NMRI mouse assessed as log reduction in extracellular bacterial cfu in peritoneum at 10 mg/kg, sc administered as single dose 1 hr after infection measured after 4 hrs; type: functional, organism-based; set-up: dose 10 mg/kg; in short: as §7
[33] = system: Staphylococcus aureus; assay: Antibacterial activity against Staphylococcus aureus E19977 infected in NMRI mouse assessed as log reduction in extracellular bacterial cfu in peritoneum at 10 mg/kg, sc administered as single dose 2 hrs after infection measured after 4 hrs; type: functional, organism-based; set-up: dose 10 mg/kg; in short: as §7
[34] = system: Staphylococcus aureus; assay: Antibacterial activity against Staphylococcus aureus E19977 infected in NMRI mouse assessed as log reduction in extracellular bacterial cfu in peritoneum at 10 mg/kg, sc administered as single dose 3 hrs after infection measured after 4 hrs; type: functional, organism-based; set-up: dose 10 mg/kg; in short: as §7
[35] = system: Serum; assay: Protein binding in human serum at 600 mg, po; type: ADME, organism-based; settings: in vivo

Row | Molecule | FC [2] | Activity [3] | Activity [4] | Activity [5] | Activity [6] | Activity [7] | Activity [8] | Activity [9] | Activity [10] | MIC [11] | FC [12] | FC [13] | further results
1 | GENTAMICIN | > 2 | inactive | inactive | inactive | inactive | inactive | inactive | inactive | inactive | 0.38 µg/mL |  |  | FC [1]: 4
2 | CO/N=C(\C(=O)N[C@@H]1C(=O)N2C(C(=O)O)=C(COC(N)=O)CS[C@H]12)c1ccco1 [CEFUROXIME] | >2 | inactive | inactive | inactive | inactive | inactive |  |  |  | 2 µg/mL (≈ 4.71 µM) | 2 | 2 | FC [14]: 2; Activity [15]: Active; Activity [16]: inactive; Activity [17]: Active; Cmax [18]: 26000 ng/mL; Activity [19]: 30%; half-life [20]: 1.5 h
3 | CO[C@H]1/C=C/O[C@@]2(C)Oc3c(C)c(O)c4c(O)c(c(/C=N/N5CCN(C)CC5)c(O)c4c3C2=O)NC(=O)/C(C)=C\C=C\[C@H](C)[C@H](O)[C@@H](C)[C@@H](O)[C@@H](C)[C@H](OC(C)=O)[C@@H]1C [RIFAMPIN] | >2 | inactive | inactive | inactive | inactive | inactive | Active | Active | inactive | < 0.016 µg/mL | 2 | 2 | Activity [21]: inactive; Activity [22]: inactive; Activity [23]: inactive; Activity [24]: inactive; Activity [25]: inactive; FC ([14]; in the assay text read “2.0 mg/liter” for “1.5 mg/liter”): 2; Activity [26]: Active; Activity [27]: inactive; Activity [28]: inactive; Activity [29]: Active; Activity [30]: inactive; Activity [31]: inactive; Activity [32]: Active; Activity [33]: inactive; Activity [34]: inactive; Activity [35]: 80%
